According to ChEMBL document CHEMBL1124937 (J Med Chem, 1990):

Tests used:
[1] = target: Beta-2 adrenergic receptor (Mus musculus, UniProt P18762); assay: Ki value was determined by accumulation of c-AMP in S-49 mouse lymphoma cells (Beta2).; assay type: cell-based
Outline: (§1)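 Antagonist Ki from in vitro inhibition of cyclic AMP accumulation, with cAMP quantified by radioimmunoassay. Cells were prepared as in the group's earlier work. Ki was calculated with the Cheng–Prusoff equation. The four single stereoisomers of each derivative, the stereoisomeric mixture and the parent drug were tested. Relative potency is given versus the parent drug.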

[2] = species on record: Rattus norvegicus; assay: Biological activity in vitro, Ki value was determined by accumulation of c-AMP in rat fat cells (Beta1).; assay type: functional, cell-based; outline: as §1
[3] = species on record: Rattus norvegicus; assay: Relative potency(RP) was determined for the biological activity determined in rat fat cells (Beta1); assay type: functional
Outline: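 Rat fat cells (β1), prepared as previously described, were assayed in vitro for antagonist inhibition of cAMP accumulation, with cAMP measured by radioimmunoassay. Ki values were calculated with the Cheng–Prusoff equation. Potency is expressed relative to the progenitor drug, which was tested alongside the individual stereoisomers and the stereoisomeric mixture.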

Sequence of Beta-2 adrenergic receptor (P18762 whole entry): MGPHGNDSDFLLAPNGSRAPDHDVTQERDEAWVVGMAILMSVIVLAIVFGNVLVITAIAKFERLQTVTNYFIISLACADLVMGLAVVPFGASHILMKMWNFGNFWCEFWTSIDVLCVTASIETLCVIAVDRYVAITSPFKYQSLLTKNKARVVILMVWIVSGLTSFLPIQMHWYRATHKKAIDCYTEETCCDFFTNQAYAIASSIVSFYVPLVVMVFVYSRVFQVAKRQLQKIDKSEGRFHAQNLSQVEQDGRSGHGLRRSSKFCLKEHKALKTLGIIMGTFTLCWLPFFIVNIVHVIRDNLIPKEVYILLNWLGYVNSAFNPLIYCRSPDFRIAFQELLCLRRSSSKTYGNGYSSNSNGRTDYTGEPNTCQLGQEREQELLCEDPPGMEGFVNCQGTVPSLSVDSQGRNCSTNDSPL

Row | Ki [1] | Structure (SMILES) | Ki [2] | Relative potency [3]
1 | 195000 nM | Cc1ccc(NC(=O)CCCC[C@@H](C)NC[C@@H](O)COc2cccc3ccccc23)cc1 |  | 
2 | 146 nM | CC(=O)Nc1ccc(OC[C@@H](O)CN[C@H](C)CCCCC(=O)Nc2ccc(C(F)(F)F)cc2)cc1 | 31 nM | 22.6
3 | 78000 nM | CC(CCCCC(=O)Nc1ccc(C(F)(F)F)cc1)NCC(O)COc1cccc2ccccc12 (stereo unspecified) |  | 
4 | 62000 nM | CC(=O)Nc1ccc(OC[C@H](O)CN[C@@H](C)CCCCC(=O)Nc2ccc(C(F)(F)F)cc2)cc1 (mixture of isomers) | 6700 nM | 0.104
5 | 195000 nM | Cc1ccc(NC(=O)CCCC[C@H](C)NC[C@@H](O)COc2cccc3ccccc23)cc1 (racemic) |  | 
6 | 15600 nM | CC(=O)Nc1ccc(OC[C@@H](O)CN[C@@H](C)CCCCC(=O)Nc2ccc(C)cc2)cc1 | 1580 nM | 0.442
7 | 53600 nM | CC(=O)Nc1ccc(OC[C@H](O)CN[C@H](C)CCCCC(=O)Nc2ccc(C)cc2)cc1 | 1990 nM | 0.351
8 |  | CC(=O)Nc1ccc(OCC(O)CNC(C)C)cc1 (stereo unspecified) [PRACTOLOL] | 700 nM | 
9 | 2850 nM | CC(=O)Nc1ccc(OC[C@@H](O)CN[C@@H](C)CCCCC(=O)Nc2ccc(C(F)(F)F)cc2)cc1 | 350 nM | 2
10 | 2170 nM | CC(=O)Nc1ccc(OC[C@H](O)CN[C@H](C)CCCCC(=O)Nc2ccc(C(F)(F)F)cc2)cc1 | 240 nM | 2.92
11 | 130000 nM | C[C@H](CCCCC(=O)Nc1ccc(C(F)(F)F)cc1)NC[C@@H](O)COc1cccc2ccccc12 |  | 
12 | 45900 nM | C[C@H](CCCCC(=O)Nc1ccc(C(F)(F)F)cc1)NC[C@H](O)COc1cccc2ccccc12 |  | 
13 | 39000 nM | C[C@@H](CCCCC(=O)Nc1ccc(C(F)(F)F)cc1)NC[C@H](O)COc1cccc2ccccc12 |  | 
14 | 179000 nM | C[C@@H](CCCCC(=O)Nc1ccc(C(F)(F)F)cc1)NC[C@@H](O)COc1cccc2ccccc12 (racemic) |  | 
15 | 1180 nM | CC(=O)Nc1ccc(OCC(O)CNC(C)CCCCC(=O)Nc2ccc(C)cc2)cc1 (stereo unspecified) | 260 nM | 2.71
16 | 9240 nM | CC(=O)Nc1ccc(OC[C@H](O)CN[C@@H](C)CCCCC(=O)Nc2ccc(C)cc2)cc1 | 2620 nM | 0.267
17 | 43300 nM | Cc1ccc(NC(=O)CCCCC(C)NCC(O)COc2cccc3ccccc23)cc1 (stereo unspecified) |  | 
18 | 9070 nM | Cc1ccc(NC(=O)CCCC[C@@H](C)NC[C@H](O)COc2cccc3ccccc23)cc1 |  | 
19 | 390 nM | CC(=O)Nc1ccc(OCC(O)CNC(C)CCCCC(=O)Nc2ccc(C(F)(F)F)cc2)cc1 (stereo unspecified) | 130 nM | 7.8
20 | 41000 nM | Cc1ccc(NC(=O)CCCC[C@H](C)NC[C@H](O)COc2cccc3ccccc23)cc1 |  | 
21 | 810 nM | CC(=O)Nc1ccc(OC[C@@H](O)CN[C@H](C)CCCCC(=O)Nc2ccc(C)cc2)cc1 | 260 nM | 2.71
